Drawing on ChEMBL document CHEMBL2150888, “Conformationally constrained peptides from CD2 to modulate protein-protein interactions between CD2 and CD58” (J Med Chem, 2011), this text covers inhibition, viability and IC50 for seven compounds.

*1 amine or outer side, *2 acyl side, *3 side chain or, on linkers, in order; H or OH if unused. Where a SMILES comes first, the peptide text is derived from it. [ ]: non-standard residue; d: D form. X1 = O=C(CCc1cccc2c1oc1c(CCN[*:1])cccc12)[*:2]

Data set [1] deals with T1, Lymphocyte function-associated antigen 3/T-cell surface antigen CD2 (Homo sapiens) (UniProt P06729+P19256). The data set can be described thus: (§1) Inhibition of CD2-CD58 protein-protein interaction assessed as inhibition of cell adhesion between CD58 expressing human Caco2 cells and CD2 expressing human Jurkat cells by BCECF-AM fluorescent dye based fluorimetric assay. Further details: concentration or dose not given beside the values. As to conditions: concentration not given here.

For the next data set, the system named is T-cell. Kind of data set: Inhibition of T-cell response to type 2 collagen in type 2 collagen primed T cells derived from transgenic mouse expressing functional HLA-DQ8 by [3H]thymidine incorporation assay. The format is cell-based. The method in brief:
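Lymph node cells (draining popliteal, caudal, lumbar) taken 10 days after intradermal tail-base immunization of HLA-DQ8 transgenic mice with 200 µg native chick CII in CFA (1:1). 1 × 10^6 LNC challenged in vitro with CII at 50 µg/mL, with peptide at four concentrations (10–.01 µM); 3H-thymidine (1 µCi/well) pulse for last 18 h; Δcpm = test minus medium control; mean ±S.D., N = 4.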

The nature of data set [2]: Toxicity in human Jurkat cells assessed as cell viability incubated for 2 hrs by CellTiter-Glo assay. The format is cell-based. The settings on record: read-out: Activity. Summed up: (§2)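 Jurkat suspensions treated in tubes with peptide (diluted in serum-free medium from DMSO stock) for 2 h, washed by centrifugation, then CellTiter-Glo luminescence read on a microplate. Blank-subtracted, with SDS and 1% DMSO controls. Viability relative to cells without peptide; triplicates in two independent runs.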

The nature of data set [3]: Toxicity in human Caco2 cells assessed as cell viability incubated for 2 hrs by CellTiter-Glo assay. The format is cell-based. The settings on record: Caco-2 cells, read-out: Activity. Summed up:
(§3)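 Caco-2 cells exposed to peptide (200–0.1 µM, diluted in serum-free medium from DMSO stock) for 2 and 3 h, washed with PBS, then CellTiter-Glo luminescence read. Blank-subtracted, with 0.1% SDS and 1% DMSO controls. Viability relative to cells without peptide; triplicates in two independent runs.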
For orientation: ATP-based viability assays read luminescence as a measure of living cells.

A short description of data set [4]: Toxicity in human Jurkat cells assessed as cell viability at 200 yuM incubated for 2 hrs by CellTiter-Glo assay. As to conditions: read-out: Activity. The format is cell-based. Summed up:
as §2

Data set [5] concerns the target T1, Lymphocyte function-associated antigen 3/T-cell surface antigen CD2 (Homo sapiens). The data set can be described thus: Inhibition of CD2-CD58 protein-protein interaction assessed as inhibition of cell adhesion between CD58 expressing human Caco2 cells and CD2 expressing human Jurkat cells at =< 1 uM by BCECF-AM fluorescent dye based fluorimetric assay.
Data set [6] is described as follows: Toxicity in human Caco2 cells assessed as cell viability at 200 uM incubated for 2 hrs by CellTiter-Glo assay. The format is cell-based. As to conditions: Caco-2 cells, read-out: Activity. The method in brief: as §3
The target in data set [7] is T2, Lymphocyte function-associated antigen 3/T-cell surface antigen CD2 (Homo sapiens, UniProt P06729+P19256).
T2 sequence (P06729 whole entry): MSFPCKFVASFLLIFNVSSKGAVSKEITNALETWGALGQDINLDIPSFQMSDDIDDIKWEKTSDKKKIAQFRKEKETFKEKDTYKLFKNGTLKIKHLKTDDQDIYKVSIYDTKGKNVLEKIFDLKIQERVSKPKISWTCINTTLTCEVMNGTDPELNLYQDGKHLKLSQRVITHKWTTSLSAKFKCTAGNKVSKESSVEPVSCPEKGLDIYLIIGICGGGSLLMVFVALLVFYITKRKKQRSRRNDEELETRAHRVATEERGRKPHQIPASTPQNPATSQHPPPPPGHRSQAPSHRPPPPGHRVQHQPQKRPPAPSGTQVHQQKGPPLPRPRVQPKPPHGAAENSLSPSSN
T2 sequence (P19256 whole entry): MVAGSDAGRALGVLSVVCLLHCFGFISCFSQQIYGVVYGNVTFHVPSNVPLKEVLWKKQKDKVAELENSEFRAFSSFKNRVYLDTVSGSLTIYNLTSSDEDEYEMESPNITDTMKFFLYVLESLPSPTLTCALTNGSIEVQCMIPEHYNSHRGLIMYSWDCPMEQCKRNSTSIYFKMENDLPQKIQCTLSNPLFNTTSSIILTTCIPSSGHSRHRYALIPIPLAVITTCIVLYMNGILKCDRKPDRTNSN
The data set is described as §1.

What is called inhibition is how much of the control response was suppressed. With H-KGKTDAISVKAI-NH2, the inhibition in data set [1] amounted to 18%.
As to `CC[C@H](C)[C@@H]1NC(=O)[C@H](CCCCN)NC(=O)[C@H](CC(=O)O)NC(=O)[C@H](CC(=O)O)NC(=O)[C@@H]2CCCN2C(=O)[C@H]2CCCN2C(=O)[C@H](CC(=O)O)NC(=O)[C@H](Cc2ccc(O)cc2)NC1=O`, the inhibition in data set [1] is less than 20%.
With `CC[C@H](C)[C@@H]1NC(=O)[C@H](Cc2ccc(O)cc2)NC(=O)[C@H](CC(=O)O)NC(=O)CCc2cccc3c2Oc2c(cccc2-3)CCNC(=O)[C@H](CC(=O)O)NC(=O)[C@H](CC(=O)O)NC(=O)[C@H]([C@@H](C)CC)NC(=O)[C@H](CCCCN)NC(=O)[C@H](CO)NC1=O` (cyclo(DD[X1]DYISKI)), the inhibition in data set [1] is less than 20%.
As for `CC[C@H](C)[C@@H]1NC(=O)[C@H](CC(=O)O)NC(=O)[C@H](CC(=O)O)NC(=O)[C@@H]2CCCN2C(=O)[C@H]2CCCN2C(=O)[C@H](CC(=O)O)NC(=O)[C@H](Cc2ccc(O)cc2)NC(=O)[C@H]([C@@H](C)CC)NC(=O)[C@H](CO)NC(=O)[C@H](CCCCN)NC1=O`, the inhibition entry in the data set on T-cell was “Dose-dependent effect”. In addition, the viability at 2 h in data set [2] and in data set [3] was more than 95% in each case.
On to `CC[C@H](C)[C@@H]1NC(=O)[C@H](CC(=O)O)NC(=O)[C@H](CC(=O)O)NC(=O)CCc2cccc3c2Oc2c(cccc2-3)CCNC(=O)[C@H](CC(=O)O)NC(=O)[C@H](Cc2ccc(O)cc2)NC(=O)[C@H]([C@@H](C)CC)NC(=O)[C@H](CO)NC(=O)[C@H](CCCCN)NC1=O` (cyclo(DDIKSIYD[X1])), for which the inhibition in data set [1] is less than 20%.
The term IC50 denotes the midpoint of a concentration-inhibition curve. Turning to `CC[C@H](C)[C@@H]1NC(=O)[C@H](Cc2ccc(O)cc2)NC(=O)[C@H](CC(=O)O)NC(=O)CCc2cccc3c2Oc2c(cccc2-3)CCNC(=O)[C@H](CC(=O)O)NC(=O)[C@H](CC(=O)O)NC(=O)[C@H](CCCCN)NC1=O` (cyclo(DD[X1]DYIK)), the viability at 2 h, 200 µM in data set [4] and in data set [6] was 90% throughout. Besides, the inhibition in data set [5] came out at 80%. For the same compound, the viability at 2 h in data set [2] and in data set [3] was more than 95% each time. Also, the IC50 in data set [7] came out at 11.1 nM.
For `CC[C@H](C)[C@@H]1NC(=O)[C@H](CCCCN)NC(=O)[C@H](CC(=O)O)NC(=O)[C@H](CC(=O)O)NC(=O)CCc2cccc3c2Oc2c(cccc2-3)CCNC(=O)[C@H](CC(=O)O)NC(=O)[C@H](Cc2ccc(O)cc2)NC1=O` (cyclo(DDKIYD[X1])), the inhibition in data set [1] was less than 20%.
